Screening data (PubChem)
SIRT5 inh = sirtuin-5 (human) deacylase inhibition | Purified SirT5, succinyl-peptide AMC, trypsin-coupled fluorescence | inhibition, % at 15 µM | hit rate 1.1% among 330,000 | AID 652115 | Q9NXA8; in the data active means inhibition above about 15%
CaV13 FRET inh = Disruptors of the CACNA1D IQ motif to Ca2+-dependent inactivation inhibitor domain association, primary screening, Förster resonance energy transfer in intact living …; HEK cells, CFP/YFP FRET ICDI-IQ, plate reader, 10 min; percent FRET-ratio fall versus neutral wells; inhibition, % at 12.3 µM; hit rate 0.098% among 340,000; AID 743397;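 active means mean replicate inhibition of at least 30% and at least 1% of replicates passing that level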
DENV2 CPE rescue = protects cells from dengue virus 2 cytopathic effect; DENV2-infected cells, cytopathic effect rescue, plate reader; CPE inhibition, % at 9.99 µM; hit rate 1.7% among 350,000; in the data active means CPE inhibition above about 20%, passing the limit was not always enough; tested in BHK-21 cells
AF4-AF9 inh = blocks AF4 peptide binding to human AF9; hit rate 0.47% among 350,000; P42568; inhibition, % at 10 µM; AID 651704; AlphaScreen, biotin-AF4 peptide binding to FLAG-AF9;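 active means every replicate reaching a set inhibition limit, whatever the replicate mean, cut at about 25% in these data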
Target sequence (P42568 whole entry, looked up): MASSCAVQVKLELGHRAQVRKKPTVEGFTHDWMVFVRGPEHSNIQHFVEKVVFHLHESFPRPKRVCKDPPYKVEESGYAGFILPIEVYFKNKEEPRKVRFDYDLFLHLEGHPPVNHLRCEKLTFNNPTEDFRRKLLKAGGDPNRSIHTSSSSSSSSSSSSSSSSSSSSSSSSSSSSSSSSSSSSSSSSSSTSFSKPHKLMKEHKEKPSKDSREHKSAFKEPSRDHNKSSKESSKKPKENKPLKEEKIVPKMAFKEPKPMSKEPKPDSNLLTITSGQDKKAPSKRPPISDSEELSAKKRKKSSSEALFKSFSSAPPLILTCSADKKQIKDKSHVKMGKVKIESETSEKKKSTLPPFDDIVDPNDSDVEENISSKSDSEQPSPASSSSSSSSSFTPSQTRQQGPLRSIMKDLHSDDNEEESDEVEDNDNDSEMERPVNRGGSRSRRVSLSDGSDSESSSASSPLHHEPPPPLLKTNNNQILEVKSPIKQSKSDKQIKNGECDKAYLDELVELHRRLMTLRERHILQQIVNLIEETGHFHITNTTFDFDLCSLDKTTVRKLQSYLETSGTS
S100A4 inh HTS = blocks human S100A4 binding to myosin IIA peptide; S100A4/TAMRA-MyoIIA peptide fluorescence polarization; inhibition, % at 10.7 µM; AID 652163; hit rate 0.14% among 360,000; P26447;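 active means mean inhibition of at least 70% across replicates, with every replicate also reaching that level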
Target sequence (P26447 whole entry, looked up): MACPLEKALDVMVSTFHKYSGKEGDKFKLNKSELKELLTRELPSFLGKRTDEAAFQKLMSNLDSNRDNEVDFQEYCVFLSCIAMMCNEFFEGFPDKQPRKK
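Material: S100A4 monomer protein / Buffer or medium: 50 mM HEPES pH 7.2, 10 mM CaCl2, 100 mM KCl / Times: 5 min incubation before reading / Benchmarks: neutral control DMSO, positive control TFP / Reagent: labelled myosin peptide probe, 5 nM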
Numbers stand for hits; ! = not active in a repeat. An excerpt weighted towards active compounds, which were near 2.7% of everything screened.

COc1ccc(S(=O)(=O)Nc2ccc3c(c2)C(=O)N([C@@H](C)CO)C[C@H](C)[C@@H](CN(C)C(=O)Nc2cccc4ccccc24)OCCCC[C@@H](C)O3)cc1 was read as SIRT5 inh inactive, DENV2 CPE rescue 26, AF4-AF9 inh inactive and S100A4 inh HTS inactive.
Cc1ccccc1S(=O)(=O)NCC[C@@H]1CC[C@H](NC(=O)C2CCCC2)[C@@H](CO)O1 was read as SIRT5 inh inactive, DENV2 CPE rescue 23, AF4-AF9 inh inactive and S100A4 inh HTS inactive.
Screening CC(=O)Nc1ccc2c(c1)C(=O)N(C)[C@H]1CC[C@H](CC(=O)Nc3cccc(C(C)C)c3)O[C@@H]1CO2 returned SIRT5 inh inactive, DENV2 CPE rescue 108, AF4-AF9 inh inactive and S100A4 inh HTS inactive.
Screening COc1ccc2c3c([nH]c2c1)[C@@H](CO)N(C(=O)CN(C)C)CC31CN(CC2CCCC2)C1 returned SIRT5 inh inactive, DENV2 CPE rescue 28, AF4-AF9 inh inactive and S100A4 inh HTS inactive.
For Cc1ccc(S(=O)(=O)Nc2ccc3c(c2)C(=O)N([C@@H](C)CO)C[C@@H](C)[C@@H](CN(C)S(=O)(=O)c2ccc(Cl)cc2)OCCCC[C@@H](C)O3)cc1 the results were DENV2 CPE rescue inactive.
O=S(=O)(Nc1nc(SCc2ccc(Cl)cc2)n[nH]1)c1ccc(F)cc1 was read as SIRT5 inh inactive, CaV13 FRET inh inactive, DENV2 CPE rescue 29, AF4-AF9 inh inactive and S100A4 inh HTS inactive.
`CC(C)NC(=O)N(C)C[C@H]1Oc2c(NC(=O)NC3CCCCC3)cccc2C(=O)N([C@@H](C)CO)C[C@H]1C` gave SIRT5 inh inactive, DENV2 CPE rescue inactive, AF4-AF9 inh inactive and S100A4 inh HTS inactive.
For C[C@@H]1CN([C@H](C)CO)C(=O)c2cc(NS(=O)(=O)c3ccccc3)ccc2O[C@H]1CN(C)Cc1ccc(Oc2ccccc2)cc1 the results were SIRT5 inh inactive, DENV2 CPE rescue inactive, AF4-AF9 inh inactive and S100A4 inh HTS inactive.
For C[C@@H]1CCCCO[C@@H](CN(C)C(=O)NC2CCCCC2)[C@@H](C)CN([C@@H](C)CO)C(=O)c2cc(NC(=O)Nc3ccc(F)cc3)ccc2O1 the results were SIRT5 inh inactive, DENV2 CPE rescue inactive, AF4-AF9 inh inactive and S100A4 inh HTS inactive.
Screening CO[C@@H]1CC[C@H]2CCN(C)C(=O)C[C@H](c3ccccc3)CN(C)C(=O)c3cc(C#N)ccc3OC[C@@H]1O2 returned SIRT5 inh inactive, DENV2 CPE rescue 51.7, AF4-AF9 inh inactive and S100A4 inh HTS inactive.
Screening COc1ccc(-n2nnc3c(=O)n(CC(=O)N4CCCCC4)cnc32)cc1 returned SIRT5 inh 15.4, CaV13 FRET inh inactive, DENV2 CPE rescue inactive, AF4-AF9 inh inactive and S100A4 inh HTS inactive.
Screening C[C@@H]1CCCCO[C@H](CN(C)C(=O)c2ccccc2)[C@H](C)CN([C@@H](C)CO)C(=O)c2cc(NS(=O)(=O)c3cccs3)ccc2O1 returned SIRT5 inh inactive, DENV2 CPE rescue inactive, AF4-AF9 inh inactive and S100A4 inh HTS inactive.
O=C(Cn1c(=O)oc2cc(S(=O)(=O)N3CCCC3)ccc21)N1CCCC1 was read as SIRT5 inh inactive, CaV13 FRET inh inactive, DENV2 CPE rescue inactive, AF4-AF9 inh 28 and S100A4 inh HTS inactive.
`O=C(NCC(=O)N1CCN(C(c2ccccc2)c2ccccc2)CC1)c1ccc(Br)o1` gave SIRT5 inh inactive, CaV13 FRET inh inactive, DENV2 CPE rescue inactive, AF4-AF9 inh inactive and S100A4 inh HTS inactive.
`Cc1ccc(S(=O)(=O)NC(CC(C)C)C(=O)NCC(c2ccco2)N2CCCCC2)cc1` (configuration not stated) gave SIRT5 inh inactive and S100A4 inh HTS inactive.
Screening CCC(=O)N1CC2(CCN(Cc3ccccc3Cl)CC2)c2c([nH]c3cc(OC)ccc23)[C@@H]1CO returned SIRT5 inh inactive, DENV2 CPE rescue 24, AF4-AF9 inh inactive and S100A4 inh HTS inactive.
C[C@H](CO)N1C[C@H](C)[C@@H](CN(C)Cc2ccc(Oc3ccccc3)cc2)Oc2c(NC(=O)c3ccncc3)cccc2C1=O was read as SIRT5 inh inactive, CaV13 FRET inh inactive, DENV2 CPE rescue inactive, AF4-AF9 inh 25! and S100A4 inh HTS inactive.
Screening COc1ccc(S(=O)(=O)N(C)C[C@@H]2OCCCC[C@H](C)Oc3ccc(NC(=O)c4ccccc4)cc3C(=O)N([C@H](C)CO)C[C@@H]2C)cc1 returned SIRT5 inh inactive, DENV2 CPE rescue 44, AF4-AF9 inh inactive and S100A4 inh HTS inactive.
For C[C@H]1CN([C@@H](C)CO)C(=O)CCCn2cc(nn2)CO[C@H]1CN(C)C(=O)Nc1ccc2c(c1)OCCO2 the results were SIRT5 inh inactive, DENV2 CPE rescue inactive, AF4-AF9 inh inactive and S100A4 inh HTS inactive.
For C[C@H](CO)N1C[C@H](C)[C@@H](CN(C)C(=O)Nc2cccc3ccccc23)Oc2ccc(NC(=O)Cc3cn(C)c4ccccc34)cc2CC1=O the results were SIRT5 inh inactive, DENV2 CPE rescue inactive, AF4-AF9 inh inactive and S100A4 inh HTS inactive.
For COc1cccc(S(=O)(=O)N2CC[C@H]3[C@H](CO)Nc4ccc(C#Cc5ccccc5)cc4[C@H]32)c1 the results were SIRT5 inh inactive, DENV2 CPE rescue 30.6, AF4-AF9 inh inactive and S100A4 inh HTS inactive.
`CO[C@H]1CN(C)C(=O)c2ccc(NC(=O)Nc3ccccc3)cc2OC[C@H](C)N(C(C)=O)C[C@H]1C` gave SIRT5 inh inactive, DENV2 CPE rescue inactive, AF4-AF9 inh inactive and S100A4 inh HTS inactive.
For COc1ccc(S(=O)(=O)Nc2ccc3c(c2)CC(=O)N([C@@H](C)CO)C[C@@H](C)[C@@H](CN(C)Cc2ccc(C(F)(F)F)cc2)O3)cc1 the results were SIRT5 inh inactive, DENV2 CPE rescue inactive, AF4-AF9 inh inactive and S100A4 inh HTS inactive.
For CCCCC1=CC2=CC(=O)C(C)(OC(=O)CC)C(=O)C2=CN1CCc1c[nH]c2ccccc12 (configuration not stated) the results were SIRT5 inh inactive, CaV13 FRET inh inactive, DENV2 CPE rescue 20, AF4-AF9 inh inactive and S100A4 inh HTS inactive.
For CC1(C)C(Cl)C(=O)C(C(=O)c2ccccc2)C(=O)C1Cl (configuration not stated) the results were SIRT5 inh 94, CaV13 FRET inh inactive, DENV2 CPE rescue inactive, AF4-AF9 inh inactive and S100A4 inh HTS inactive.
`Cc1ccc(-c2ccc([C@H]3[C@@H](CO)N4CCCCN(S(=O)(=O)c5cccc(C)c5)C[C@@H]34)cc2)cc1` gave SIRT5 inh inactive, DENV2 CPE rescue inactive, AF4-AF9 inh inactive and S100A4 inh HTS inactive.
FC(F)(F)c1ccc(Cl)c(NC(=S)N/N=C/c2ccccc2Cl)c1 was read as SIRT5 inh 28, CaV13 FRET inh inactive, DENV2 CPE rescue inactive, AF4-AF9 inh inactive and S100A4 inh HTS inactive.
Screening COc1ccc(N(CC(=O)N2CCN(C)CC2)S(=O)(=O)c2cc(C)ccc2OC)cc1Cl returned SIRT5 inh inactive, CaV13 FRET inh inactive, DENV2 CPE rescue 83.2, AF4-AF9 inh inactive and S100A4 inh HTS inactive.
COc1ccccc1NC(=O)CN1CCCCCC1 was read as SIRT5 inh inactive, CaV13 FRET inh inactive, DENV2 CPE rescue inactive, AF4-AF9 inh inactive and S100A4 inh HTS inactive.
